Drawing on PubChem BioAssay, this text covers viability, differential viability (reversal) and inhibition for 18 compounds.

Test [1] can be described thus: reduced viability of SK-BR-3 breast cancer cells – cell-based, 24 h, human, pilot screen (AID 572;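 active = viability at or below 10% of carrier control in both of two separate runs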;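 also: compound exposure lasted between 18 and 24 h rather than exactly 24 h; 100% = carrier-treated control wells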). The following applies: SK-BR-3 viability, CellTiter-Glo luminescence, at 10 µM, stronger effect = lower value. A general note: In ATP-based viability assays light output follows the ATP content of the culture.
Test [2] is described as follows: HUVEC growth inhibition – cell-based, human, primary screen (AID 575;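 active = viability at or below 30% in both replicate assays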;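 also: 100% = median of untreated cell wells with 0.1% DMSO on each plate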). The following applies: HUVEC proliferation, CellTiter-Glo luminescence, 72 h; at 10 µM; stronger effect = lower value. The method, boiled down:
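Test system: primary human umbilical vein endothelial cells; medium: endothelial basal medium with 2% FBS plus growth supplements; dosing: 10 µM compound only; times: 72 h treatment at 37 °C; signal: CTG luminescence; read-out: % viability relative to median vehicle-well signal on each plate; control set: vehicle and MePR control wells; plate: 384-well, collagen-coated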

Test [3] in a line: H69AR cell proliferation blockers – human, duplicate replicates, primary screen (AID 580;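 active = viability at or under a set limit in both replicates, limit being median viability minus 3 SD, cut at about 48% in these data, passing the limit was not always enough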;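 also: 100% = mean luminescence of untreated wells and 0% = no signal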). Conditions: H69AR lung tumor cells viability, ATP luminescence, 72 h; at 10 µM; stronger effect = lower value.
The nature of test [4]: MRP1 drug-resistance reversers in H69AR cells – cell-based, doxorubicin co-treatment, pilot screen (AID 601;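 active = viability loss from added drug above about 55%, and viability with drug at most 40%, in both replicates, limit read from the data, passing the limit was not always enough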). Conditions: CellTiter-Glo, 72 h, at 10 µM; for differential viability (reversal): stronger effect = higher value.
The nature of test [5]: yeast transport mutant growth inhibition pilot in 384-well plates, post-Golgi transport modulator project (AID 636; in the data active = inhibition above about 31%). Conditions: absorbance 615 nm, about 18 h, stronger effect = higher value.
Test [6] can be described thus: growth suppression of yeast trafficking mutant, preliminary HTS, modulators of trafficking downstream of Golgi apparatus project, 1536-format plate, OD 615 nm (AID 637). Conditions: yeast transport mutant growth, absorbance 615 nm, 18 h; stronger effect = higher value.
The mark [7] stands for this setting: H69AR cells + 2 uM doxorubicin, measured here: viability with 2 uM doxorubicin, stronger effect = lower value.
Where [8] appears, read: H69AR cells, compound alone cytotoxicity.

Activity calls are given as the source filed them. Rule as the data show it, unless noted: active = inhibition above about 30%; inactive = the rest.

For `CCn1cc(C(=O)O)c(=O)c2cc(F)c(N3CCNCC3)nc21`, the viability in test [1] was 106% (inactive); in test [2], 84% (inactive); in test [3], 105% (inactive); in test [4] (setting [7]), 102%; in test [4] (setting [8]), 105%. Besides, the differential viability (reversal) in test [4] (H69AR cells + 2 uM doxorubicin) is 3.24% (inactive). Moreover, the inhibition in test [5] was 2.34% (inactive); in test [6] it was -2.33% (inactive).

On to `Cc1nc(SCC(=O)Nc2cc(C)on2)c2c3c(sc2n1)CCCC3`, for which the viability in test [1] is 66.5% (inactive); in test [2], 78.5% (inactive); in test [3], 30.4% (active); in test [4] (setting [7]), 24.2%; in test [4] (setting [8]), 30.4%. In addition, in test [4] (H69AR cells + 2 uM doxorubicin), the differential viability (reversal) was 6.21% (inactive). The values for the inhibition in test [5] and in test [6] were -2.97% (inactive) and -1.11% (inactive), respectively.

On to `O=C(COC(=O)C12CC3CC(CC(C3)C1)C2)NCc1ccco1`, for which the viability in test [1] is 101% (inactive); in test [2], 98.5% (inactive); in test [3], 64.6% (inactive); in test [4] (setting [7]), 86%; in test [4] (setting [8]) it was 64.6%. Moreover, the differential viability (reversal) in test [4] (H69AR cells + 2 uM doxorubicin) is -21.4% (inactive). Besides, the inhibition in test [5] is -4.16% (inactive); in test [6], -3.93% (inactive).

For the compound `O=C(CN1C(=O)c2cccc3cccc1c23)Nc1ccccc1C(=O)NCc1ccco1`, the viability in test [1] was 89% (inactive); in test [2], 108% (inactive); in test [3] it was 78.9% (inactive); in test [4] (setting [7]), 81.8%; in test [4] (setting [8]) it was 78.9%. Also, in test [4] (H69AR cells + 2 uM doxorubicin), the differential viability (reversal) was -2.93% (inactive). In addition, the inhibition in test [5] is -1.49% (inactive); in test [6], -8.67% (inactive).

Consider `O=c1c2cnn(-c3ccccc3)c2ncn1/N=C/c1ccncc1`, for which the viability in test [1] was 125% (inactive); in test [2] it was 108% (inactive); in test [3], 101% (inactive); in test [4] (setting [7]), 82.2%; in test [4] (setting [8]), 101%. In addition, the differential viability (reversal) in test [4] (H69AR cells + 2 uM doxorubicin) is 18.9% (inactive). The inhibition in test [5] is -5.07% (inactive); in test [6], -4.91% (inactive).

In the case of `Cc1nc(CCNS(=O)(=O)c2cccs2)cs1`, the viability was 86% (inactive) in test [1]; 105% (inactive) in test [2]; 97.5% (inactive) in test [3]; 86% in test [4] (setting [7]); 97.5% in test [4] (setting [8]). Further, in test [4] (H69AR cells + 2 uM doxorubicin), the differential viability (reversal) is 11.5% (inactive). In addition, the values for the inhibition in test [5] and in test [6] were 7.92% (inactive) and -12.8% (inactive), respectively.

Regarding `CCC(=O)c1ccc(O)cc1`, the viability in test [1] is 96% (inactive); in test [2], 97% (inactive); in test [3], 97.1% (inactive); in test [4] (setting [7]), 101%; in test [4] (setting [8]), 97.1%. The differential viability (reversal) in test [4] (H69AR cells + 2 uM doxorubicin) is -3.6% (inactive). Further, the inhibition in test [5] was -0.13% (inactive); in test [6], 3.33% (inactive).

`CCOc1ccc(NC(=O)Cn2nnc(-c3ccccc3F)n2)cc1`: the viability was 105% (inactive) in test [1]; 100% (inactive) in test [2]; 94.6% (inactive) in test [3]; 87.2% in test [4] (setting [7]); 94.6% in test [4] (setting [8]). In test [4] (H69AR cells + 2 uM doxorubicin), the differential viability (reversal) is 7.41% (inactive). Besides, the inhibition in test [5] is -4.42% (inactive); in test [6] it was -2.3% (inactive).

Turning to `CC(=O)Nc1ccc(S(=O)(=O)CCC#N)cc1`, the viability is 109% (inactive) in test [1]; 89.4% (inactive) in test [2]; 91.7% (inactive) in test [3]; 98% in test [4] (setting [7]); 91.7% in test [4] (setting [8]). Further, in test [4] (H69AR cells + 2 uM doxorubicin), the differential viability (reversal) is -6.28% (inactive). For the same compound, the figures for the inhibition in test [5] and in test [6] were -1.17% (inactive) and 5.41% (inactive), respectively.

Regarding `COC(=O)CC(C(=O)Nc1cc(C(=O)OC)cc(C(=O)OC)c1)N1CCN(C)CC1` (centres undefined), the viability was 132% (inactive) in test [1]; 99.5% (inactive) in test [2]; 95.6% (inactive) in test [3]; 89.8% in test [4] (setting [7]); 95.6% in test [4] (setting [8]). The differential viability (reversal) in test [4] (H69AR cells + 2 uM doxorubicin) is 5.77% (inactive). In addition, the inhibition in test [5] was -5.62% (inactive); in test [6] it was -7.9% (inactive).

As for `O=C(NCCN1CCOCC1)NC1(C(F)(F)F)Oc2ccc(Cl)cc2O1` (centres undefined), the viability in test [1] is 107% (inactive); in test [2] it was 57.1% (inactive); in test [3], 22.6% (active); in test [4] (setting [7]), 39.5%; in test [4] (setting [8]), 22.6%. Further, the differential viability (reversal) in test [4] (H69AR cells + 2 uM doxorubicin) is -16.8% (inactive). For the same compound, the inhibition in test [5] was -7.53% (inactive); in test [6], 0% (inactive).

On to `CCOCCCNC(=O)C1CCC(CNS(=O)(=O)c2cccc3nsnc23)CC1` (centres undefined), for which the viability in test [1] was 102% (inactive); in test [2], 84.6% (inactive); in test [3], 88.3% (inactive); in test [4] (setting [7]), 93.6%; in test [4] (setting [8]), 88.3%. Also, the differential viability (reversal) in test [4] (H69AR cells + 2 uM doxorubicin) was -5.31% (inactive). For the same compound, the inhibition in test [5] is 0% (inactive); in test [6], -4.92% (inactive).

On to `CCn1cc(C(=O)O)c(=O)c2cc(F)c(N3CCNCC3)cc21`, for which the viability in test [1] is 105% (inactive); in test [2], 91.1% (inactive); in test [3], 92.1% (inactive); in test [4] (setting [7]), 88.9%; in test [4] (setting [8]) it was 92.1%. Besides, the differential viability (reversal) in test [4] (H69AR cells + 2 uM doxorubicin) is 3.17% (inactive). Also, the inhibition in test [5] is -3.77% (inactive); in test [6], 7.83% (inactive).

Consider `COc1ccc(CCNC(=O)CCN2C(=O)C3CC=CCC3C2=O)cc1OC` (centres undefined), for which the viability in test [1] is 103% (inactive); in test [2], 91.9% (inactive); in test [3] it was 105% (inactive); in test [4] (setting [7]) it was 92.8%; in test [4] (setting [8]), 105%. The differential viability (reversal) in test [4] (H69AR cells + 2 uM doxorubicin) is 12% (inactive). Also, the inhibition in test [5] is -2.08% (inactive); in test [6] it was -1.97% (inactive).

On to `Cc1cccc(C(=O)N(C)c2nnc(-c3ccncc3)s2)c1`, for which the viability was 98% (inactive) in test [1]; 92.5% (inactive) in test [2]; 85.8% (inactive) in test [3]; 89.4% in test [4] (setting [7]); 85.8% in test [4] (setting [8]). The differential viability (reversal) in test [4] (H69AR cells + 2 uM doxorubicin) is -3.53% (inactive). The inhibition is -0.41% (inactive) in test [5] and 24.7% (inactive) in test [6].

Turning to `O=C(CN1C(=O)CCS(=O)(=O)c2ccccc21)Nc1cccc(F)c1`, the viability in test [1] was 115% (inactive); in test [2] it was 115% (inactive); in test [3], 106% (inactive); in test [4] (setting [7]), 96.5%; in test [4] (setting [8]), 106%. Moreover, in test [4] (H69AR cells + 2 uM doxorubicin), the differential viability (reversal) was 9.57% (inactive). Further, the inhibition in test [5] was 3.65% (inactive); in test [6], -1.09% (inactive).

For `COc1ccc(S(=O)(=O)N2CCN(S(=O)(=O)c3ccc4c(c3)OCCO4)CC2)cc1C`, the viability in test [1] is 101% (inactive); in test [2], 109% (inactive); in test [3], 88.2% (inactive); in test [4] (setting [7]) it was 70.7%; in test [4] (setting [8]), 88.2%. Also, the differential viability (reversal) in test [4] (H69AR cells + 2 uM doxorubicin) is 17.5% (inactive). Besides, the inhibition is -5.33% (inactive) in test [5] and 1.09% (inactive) in test [6].

`Cc1cc(S(=O)(=O)N2CCN(c3ccccc3C)CC2)ccc1F`: the viability is 89% (inactive) in test [1]; 90.1% (inactive) in test [2]; 79.5% (inactive) in test [3]; 79.8% in test [4] (setting [7]); 79.5% in test [4] (setting [8]). In addition, the differential viability (reversal) in test [4] (H69AR cells + 2 uM doxorubicin) is -0.315% (inactive). Further, the figures for the inhibition in test [5] and in test [6] were -0.78% (inactive) and 4.59% (inactive), respectively.

The term viability denotes a read-out of living cells in per cent, often relative to untreated cells. As a reminder, the inhibition is the relative decrease from the control value, in per cent.
